Common to all, as to assay type: functional
Assay [1] is described as follows: Superoxide radical scavenging activity by NBT reduction assay. The method, boiled down: (§1)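 Superoxide generated by NADH/PMS at room temperature. Final: NADH 166 µM, NBT 43 µM, PMS 2.7 µM in 19 mM phosphate pH 7.4; compounds in DMSO. NBT reduction to diformazan followed at 560 nm for 2 min. % inhibition. Propyl gallate control. Four experiments in triplicate.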

Assay [2] is described as follows: Hydrogen peroxide scavenging activity by assessed as inhibition of lucigenin oxidation. In short, it runs like this: (§2)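 Chemiluminescence assay of H2O2-induced lucigenin oxidation, 37 °C, 50 mM Tris-HCl pH 7.4. Final concentrations: lucigenin 0.8 mM, 1% H2O2. Compounds in DMSO at various concentrations. Signal read right after the plate goes into the reader. Reported as % inhibition of lucigenin oxidation. Ascorbic acid as positive control. Four experiments, each in triplicate.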

Assay [3] can be described thus: Hypochlorous acid scavenging activity assessed as inhibition of DHR oxidation. The method, boiled down:
(§3)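 HOCl made fresh by bringing 1% NaOCl to pH 6.2 with H2SO4, quantified at 235 nm. Final: DHR 5 µM, HOCl 5 µM in 100 mM phosphate pH 7.4, compounds in ethanol. Run at 37 °C; rhodamine 123 fluorescence (ex 485/em 528 nm) read immediately. % inhibition of DHR oxidation. Lipoic acid control. Four experiments in triplicate.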

Assay [4] is described as follows: Singlet oxygen scavenging activity by assessed as inhibition of DHR oxidation. The method, boiled down: (§4)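 Singlet oxygen from thermal breakdown of the endoperoxide NDPO2 (1 mM final), with histidine 10 mM and DHR 50 µM in 100 mM phosphate pH 7.4. Compounds in DMSO. After 30 min at 37 °C, rhodamine 123 fluorescence (ex 485/em 528 nm). % inhibition of DHR oxidation. Penicillamine control. Four experiments in triplicate.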

Assay [5] in a line: Nitric oxide scavenging activity assessed as inhibition of DAF2 oxidation. The method, boiled down: (§5)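 NOC-5 (10 µM final) as NO donor, DAF-2 5 µM in 50 mM KH2PO4 pH 7.4, compounds in DMSO. After 30 min at 37 °C, DAF-2T fluorescence read (ex 485/em 528 nm). Value is % inhibition of DAF-2 oxidation. Rutin control.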
Assay [6] in a line: Peroxynitrite scavenging activity assessed as inhibition of DHR oxidation. In short, it runs like this: (§6)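 Buffer of 90 mM NaCl, 50 mM Na3PO4, 5 mM KCl, pH 7.4, with 100 µM DTPA. Final: DHR 5 µM, ONOO− 600 nM, compounds in DMSO. 37 °C, fluorescence (ex 485/em 528 nm) after 2 min. % inhibition of DHR oxidation. Ebselen control. Four experiments in triplicate.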
The nature of assay [7]: Peroxynitrite scavenging activity assessed as inhibition of DHR oxidation in presence of NaHCo3. In short, it runs like this: (§7)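 Parallel peroxynitrite set with 25 mM NaHCO3 added to mimic physiological CO2. Otherwise the same: 100 µM DTPA phosphate/NaCl/KCl buffer pH 7.4, DHR 5 µM, ONOO− 600 nM, compounds in DMSO. 37 °C, 2 min, fluorescence ex 485/em 528 nm. % inhibition of DHR oxidation. Four experiments in triplicate.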

The nature of assay [8]: Hydrogen peroxide scavenging activity at 250 uM by assessed as inhibition of lucigenin oxidation. The method, boiled down: as §2
A short description of assay [9]: Nitric oxide scavenging activity assessed as inhibition of DAF2 oxidation at 250 uM. In short, it runs like this:
as §5

A short description of assay [10]: Superoxide radical scavenging activity at 100 uM by NBT reduction assay. In short, it runs like this:
as §1

The nature of assay [11]: Hypochlorous acid scavenging activity at 25 uM assessed as inhibition of DHR oxidation. In short, it runs like this: as §3
A short description of assay [12]: Singlet oxygen scavenging activity at 40 uM assessed as inhibition of DHR oxidation. The method, boiled down:
as §4

The nature of assay [13]: Nitric oxide scavenging activity assessed as inhibition of DAF2 oxidation at 50 uM. In short, it runs like this: as §5
Assay [14] is described as follows: Superoxide radical scavenging activity at 125 uM by NBT reduction assay. In short, it runs like this: as §1
A short description of assay [15]: Singlet oxygen scavenging activity at 1 mM assessed inhibition of as DHR oxidation. In short, it runs like this: as §4
The nature of assay [16]: Peroxynitrite scavenging activity assessed as inhibition of DHR oxidation at 500 uM. In short, it runs like this:
as §6

The nature of assay [17]: Peroxynitrite scavenging activity assessed as inhibition of DHR oxidation in presence of NaHCo3 at 500 uM. In short, it runs like this:
as §7

Assay [18] is described as follows: Peroxynitrite scavenging activity assessed as inhibition of DHR oxidation at 150 uM. In short, it runs like this:
as §6

A short description of assay [19]: Hypochlorous acid scavenging activity at 125 uM assessed as inhibition of DHR oxidation. In short, it runs like this: as §3
Assay [20] in a line: Singlet oxygen scavenging activity at 200 uM assessed as inhibition of DHR oxidation. The method, boiled down: as §4
Assay [21] in a line: Nitric oxide scavenging activity assessed as inhibition of DAF2 oxidation at 100 uM. The method, boiled down:
as §5

Assay [22] in a line: Peroxynitrite scavenging activity assessed as inhibition of DHR oxidation in presence of NaHCo3 at 150 uM. The method, boiled down:
as §7

Assay [23] in a line: Singlet oxygen scavenging activity at 500 uM assessed as inhibition of DHR oxidation. The method, boiled down: as §4
Assay [24] can be described thus: Peroxynitrite scavenging activity assessed as inhibition of DHR oxidation at 62 uM. The method, boiled down:
as §6

The nature of assay [25]: Hypochlorous acid scavenging activity at 50 uM assessed as inhibition of DHR oxidation. In short, it runs like this:
as §3

Assay [26] can be described thus: Singlet oxygen scavenging activity at 100 uM assessed as inhibition of DHR oxidation. In short, it runs like this: as §4
Assay [27] can be described thus: Peroxynitrite scavenging activity assessed as inhibition of DHR oxidation in presence of NaHCo3 at 62 uM. In short, it runs like this:
as §7

Assay [28] can be described thus: Hypochlorous acid scavenging activity at 100 uM assessed as inhibition of DHR oxidation. In short, it runs like this:
as §3

SMILES strings stand for the structures. Activity calls are given as the source filed them. No cut-off for these calls is given here.

Turning to `O=c1cc(-c2ccc(O)c(O)c2)oc2cc(O)cc(O)c12` [LUTEOLIN], the IC50 (commonly the point on the concentration scale where inhibition reaches its midpoint) in assay [1] came out at 58.5 µM; in [2] it was 900 µM; in assay [3], 7.1 µM; in assay [4] it was 23.4 µM; in assay [5] it was 2.61 µM; in [6], 0.3 µM. The IC50 in assay [7] is 0.64 µM.

With `O=c1cc(/C=C/c2ccc(O)c(O)c2)oc2cc(O)ccc12`, the IC50 in assay [1] is 51 µM; in [2], 114 µM; in assay [3], 18 µM; in [4] it was 10.1 µM; in [5] it was 0.29 µM; in assay [6] it was 0.3 µM. In assay [7], the IC50 came to 0.61 µM.

As to `O=C1O[C@H]([C@@H](O)CO)C(O)=C1O` [ASCORBIC ACID], the IC50 in assay [2] was 626 µM.

With `O=c1cc(/C=C/c2ccc(O)cc2)oc2cc(O)cc(O)c12`, the IC50 is 77.7 µM in assay [1]; 8.5 µM in assay [3]; 183 µM in assay [4]; 1.25 µM in assay [6]; 1.21 µM in assay [7]. The inhibition (in general, the share of the control response that was lost under treatment) in assay [8] was 36%; in assay [9], 21%.

`O=c1cc(/C=C/c2ccc(O)cc2)oc2cccc(O)c12`: the result in [10] and in assay [13] was inactive. Moreover, the inhibition in [8] worked out at 40%; in assay [11], 29%; in assay [12] it was 29%. For the same compound, the IC50 in [6] was determined as 1.04 µM; in assay [7], 0.98 µM.

As for `O=c1cc(/C=C/c2ccc(O)c(O)c2)oc2ccccc12`, the IC50 in assay [1] is 71.3 µM; in assay [2], 183 µM; in [3] it was 32.1 µM; in assay [4] it was 7.9 µM; in assay [5] it was 0.34 µM; in [6] it was 0.24 µM. Also, in [7], the IC50 is 0.44 µM.

For `CCCOC(=O)c1cc(O)c(O)c(O)c1` [PROPYL GALLATE], the midpoint of inhibition in [1], the IC50, lay at 24.6 µM.

`O=c1cc(/C=C/c2ccccc2)oc2cc(O)ccc12`: the inhibition in assay [14] was found to be 40%. In addition, the result in [8], in assay [15], in [9], in assay [16] and in [17] was inactive. In addition, the IC50 in assay [3] was determined as 72.3 µM.

Turning to `O=C(O)CCCCC1CCSS1` (stereo not drawn) [LIPOIC ACID, ALPHA], in [3], the IC50 is 2.4 µM.

For the compound `O=c1cc(/C=C/c2ccccc2)oc2ccccc12`, the inhibition in [18] stood at 27%; in [19], 10%; in assay [22] it was 27%. In addition, the result in assay [14], in assay [8], in assay [20] and in [21] was inactive.

For the compound `O=c1cc(-c2ccccc2)oc2cc(O)cc(O)c12` [CHRYSIN], the result in assay [14], in assay [8] and in [23] was inactive. The IC50 in assay [3] was found to be 3.9 µM; in assay [6], 188 µM; in assay [7], 140 µM. The inhibition in [9] was 20%.

Turning to `O=c1cc(/C=C/c2ccccc2)oc2cccc(O)c12`, the outcome in [24], in [14], in [8], in [26], in assay [13] and in assay [27] was inactive. Also, the inhibition in assay [25] turned out to be 17%.

Consider `O=c1cc(/C=C/c2ccccc2)oc2cc(O)cc(O)c12`, for which the inhibition in assay [14] came to 27%. Also, the result in assay [8] was inactive. In addition, the IC50 in assay [3] worked out at 5.7 µM; in assay [4], 163 µM; in [5], 73.9 µM; in assay [6], 46.6 µM; in [7], 40.6 µM.

As for `O=c1cc(/C=C/c2ccc(O)cc2)oc2ccccc12`, the inhibition in assay [14] came to 32%; in assay [28], 34%; in assay [9], 46%. In addition, in assay [8], the outcome was inactive. For the same compound, the results for the IC50 in [4], in assay [6] and in [7] were 245 µM, 1.2 µM and 1.23 µM, respectively.

For the compound `O=c1cc(-c2ccccc2)oc2cc(O)ccc12` [7-HYDROXYFLAVONE], the outcome in assay [14], in assay [8], in assay [15], in [9], in [16] and in assay [17] was inactive. Besides, in assay [3], the IC50 was determined as 146 µM.

Consider `O=c1cc(/C=C/c2ccc(O)c(O)c2)oc2cccc(O)c12`, for which the IC50 was found to be 80.4 µM in assay [1]; 48.9 µM in [2]; 16.9 µM in assay [3]; 4.9 µM in assay [4]; 0.24 µM in assay [5]; 0.26 µM in assay [6]. Moreover, in assay [7], the IC50 was 0.51 µM.

For `O=c1c2ccccc2[se]n1-c1ccccc1` [EBSELEN], the IC50 in [6] turned out to be 0.91 µM; in assay [7] it was 4.63 µM.

`O=c1cc(/C=C/c2ccc(O)cc2)oc2cc(O)ccc12`: the IC50 in assay [1] turned out to be 66.2 µM; in assay [3] it was 92 µM; in [4], 266 µM; in assay [6], 1.4 µM; in assay [7], 1.65 µM. For the same compound, the outcome in assay [8] was inactive. In [9], the inhibition worked out at 23%.

Consider `O=c1c(O)c(-c2ccc(O)c(O)c2)oc2cc(O)cc(O)c12` [QUERCETIN], for which the IC50 was 47.3 µM in assay [1]; 785 µM in [2]; 1.1 µM in assay [3]; 5.3 µM in assay [4]; 1.95 µM in assay [5]; 0.26 µM in assay [6]. In [7], the IC50 stood at 0.44 µM.

As for `C[C@@H]1O[C@@H](OC[C@H]2O[C@@H](Oc3c(-c4ccc(O)c(O)c4)oc4cc(O)cc(O)c4c3=O)[C@H](O)[C@@H](O)[C@@H]2O)[C@H](O)[C@H](O)[C@H]1O` [RUTIN], in assay [5], the IC50 was determined as 3.66 µM.

For the compound `O=c1cc(/C=C/c2ccc(O)c(O)c2)oc2cc(O)cc(O)c12`, the IC50 was 48.9 µM in assay [1]; 50.3 µM in [2]; 3.9 µM in [3]; 6.5 µM in assay [4]; 0.51 µM in assay [5]; 0.26 µM in [6]. Moreover, the IC50 in [7] is 0.63 µM.

On to `O=c1cc(-c2ccccc2)oc2cccc(O)c12`, for which the outcome in [24], in [14], in [8], in assay [26], in assay [21] and in assay [27] was inactive. Further, the inhibition in [25] came out at 17%.

Take `CC(C)(S)[C@@H](N)C(=O)O` [PENICILLAMINE]: the IC50 in [4] came to 4.9 µM.

With `O=c1cc(-c2ccc(O)cc2)oc2cc(O)cc(O)c12` [APIGENIN], the inhibition turned out to be 35% in [10] and 30% in assay [15]. The result in [8] and in assay [9] was inactive. For the same compound, the IC50 in assay [3] is 3.9 µM; in [6], 76.1 µM; in [7], 21.2 µM.

Source of the values: ChEMBL document CHEMBL1143754, “2-Styrylchromones: novel strong scavengers of reactive oxygen and nitrogen species” (Bioorg Med Chem, 2007).
